Here are results for eight compounds from ChEMBL document CHEMBL2434844, “Synthesis, antimicrobial, antioxidant activities of novel 6-aryl-5-cyano thiouracil derivatives” (Eur J Med Chem, 2013).

Test [1] has as its system Staphylococcus aureus. Briefly: Antibacterial activity against Staphylococcus aureus ATCC 12600 at 10 mg/disc after 48 hrs by disc-diffusion method. Type of test: functional. The essentials:
(§1)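 Disc diffusion per Bauer method under NCCLS conditions on nutrient agar/Mueller-Hinton agar. Compound dissolved in sterile DMSO at 10 mg/mL, filtered 0.2 µm, stored frozen at -15 °C; 10 mg/disc in DMSO applied. DMSO control. Inhibition zone diameter measured in mm after 48 h incubation at 28 °C.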
(In general: A growth-free zone around the sample is the usual read-out of agar diffusion tests.)

In test [2] the test system is Bacillus cereus. Kind of test: Antibacterial activity against Bacillus cereus ATCC 14579 after 24 hrs by microdilution technique. The settings on record: ATCC 14579, 24 h. Type of test: functional. The essentials: (§2)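 MIC by agar microdilution on Mueller-Hinton agar per NCCLS 1997. Bacteria subcultured overnight at 37 °C on MHA, Candida on SDA at 35 °C for 24-48 h, each passaged at least twice. Incubated 37 °C in humid chamber, read after 24 h.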
(In general: In broth dilution the organism is exposed to a series of concentrations in liquid medium.)

Test [3] concerns Escherichia coli. Briefly: Antibacterial activity against Escherichia coli ATCC 11775 after 24 hrs by microdilution technique. Type of test: functional. The settings on record: DSM 30083 = JCM 1649, 24 h. The essentials: as §2
The test system of test [4] is Candida albicans. Kind of test: Antifungal activity against Candida albicans ATCC 26555 at 10 mg/disc after 48 hrs by disc-diffusion method. Type of test: functional. The essentials: as §1
Test [5] concerns Aspergillus flavus. Kind of test: Antifungal activity against Aspergillus flavus ATCC 11495 after 24 hrs by microdilution technique. Type of test: functional.
Test [6] concerns Aspergillus flavus. Briefly: Antifungal activity against Aspergillus flavus ATCC 11495 at 10 mg/disc after 48 hrs by disc-diffusion method. Type of test: functional. The essentials:
as §1

For test [7], the system named is Candida albicans. Kind of test: Antifungal activity against Candida albicans ATCC 26555 after 24 hrs by microdilution technique. Type of test: functional. Put shortly: as §2
Test [8] relates to Escherichia coli. Kind of test: Antibacterial activity against Escherichia coli ATCC 11775 at 10 mg/disc after 48 hrs by disc-diffusion method. It counts as functional, DSM 30083 = JCM 1649. Put shortly:
as §1

The subject of test [9] is Bacillus cereus. Kind of test: Antibacterial activity against Bacillus cereus ATCC 14579 at 10 mg/disc after 48 hrs by disc-diffusion method. It counts as functional. Put shortly: as §1
The test system of test [10] is Staphylococcus aureus. Kind of test: Antibacterial activity against Staphylococcus aureus ATCC 12600 after 24 hrs by microdilution technique. The following applies: ATCC 12600, 24 h. It counts as functional. Put shortly: as §2

Structures are written as SMILES. Converted amounts (≈) assume the structure as drawn. The source made the active and inactive calls. The rule behind the calls is not given here.

As a reminder, the MIC is the lowest concentration that inhibits growth of the organism. As for `N#Cc1c(NN)nc(=S)[nH]c1-c1ccc(Br)cc1`, the “diameter of the inhibition zone (DIZ)” value stood at 13 mm in the test on Staphylococcus aureus [1], 11 mm in the test with Escherichia coli [8] and 11 mm with Bacillus cereus [9]. Also, the MIC against Bacillus cereus [2], in the test with Escherichia coli [3] and against Staphylococcus aureus [10] was 64 µg/mL (≈ 199 µM) in each case. Also, the “diameter of the inhibition zone (DIZ)” value in the test on Candida albicans [4] and in the test with Aspergillus flavus [6] was “inactive” throughout. The MIC entry in the test on Aspergillus flavus [5] and in the test on Candida albicans [7] was “inactive” in each case.
For `COc1cc(-c2[nH]c(=S)nc(N/N=C/c3ccc(F)cc3)c2C#N)cc(OC)c1OC`, the “diameter of the inhibition zone (DIZ)” value is 19 mm in the test on Staphylococcus aureus [1]; 16 mm with Candida albicans [4]; 15 mm with Aspergillus flavus [6]; 12 mm in the test on Escherichia coli [8]; 17 mm with Bacillus cereus [9]. The minimal inhibitory concentration (MIC) against Bacillus cereus [2] was determined as 32 µg/mL (≈ 72.8 µM); with Escherichia coli [3] it was 32 µg/mL (≈ 72.8 µM); in the test on Aspergillus flavus [5] (ATCC 11495, 24 h), 32 µg/mL (≈ 72.8 µM); with Candida albicans [7] (ATCC 26555, 24 h), 32 µg/mL (≈ 72.8 µM); against Staphylococcus aureus [10], 32 µg/mL (≈ 72.8 µM).
With `N#Cc1c(-c2ccc(F)cc2)[nH]c(=S)n2cnnc12`, the “diameter of the inhibition zone (DIZ)” value in the test with Staphylococcus aureus [1] is 22 mm; in the test on Candida albicans [4], 18 mm; in the test with Aspergillus flavus [6] it was 19 mm; in the test with Escherichia coli [8], 14 mm; with Bacillus cereus [9], 19 mm. Further, the minimal inhibitory concentration (MIC) with Bacillus cereus [2] is 16 µg/mL (≈ 59 µM); against Escherichia coli [3], 16 µg/mL (≈ 59 µM); with Aspergillus flavus [5] (ATCC 11495, 24 h), 16 µg/mL (≈ 59 µM); with Candida albicans [7] (ATCC 26555, 24 h), 16 µg/mL (≈ 59 µM); against Staphylococcus aureus [10], 16 µg/mL (≈ 59 µM).
As to `COc1cc(-c2[nH]c(=S)n3nnnc3c2C#N)cc(OC)c1OC`, the “diameter of the inhibition zone (DIZ)” value in the test on Staphylococcus aureus [1] is recorded as 14 mm; in the test with Escherichia coli [8], 12 mm; in the test on Bacillus cereus [9] it was 12 mm. In addition, the minimum inhibitory concentration (MIC) is 32 µg/mL (≈ 92.9 µM) against Bacillus cereus [2], 32 µg/mL (≈ 92.9 µM) in the test on Escherichia coli [3] and 16 µg/mL (≈ 46.5 µM) in the test with Staphylococcus aureus [10]. In addition, the “diameter of the inhibition zone (DIZ)” value in the test on Candida albicans [4] and in the test on Aspergillus flavus [6] was “inactive” each time. Further, the MIC result with Aspergillus flavus [5] and with Candida albicans [7] was “inactive” throughout.
With `COc1ccc(/C=N/Nc2nc(=S)[nH]c(-c3cc(OC)c(OC)c(OC)c3)c2C#N)cc1`, the “diameter of the inhibition zone (DIZ)” value in the test with Staphylococcus aureus [1] came out at 17 mm; with Candida albicans [4] it was 15 mm; in the test on Aspergillus flavus [6], 15 mm; in the test on Escherichia coli [8], 12 mm; in the test on Bacillus cereus [9] it was 15 mm. Moreover, the minimal inhibitory concentration (MIC) with Bacillus cereus [2] came to 32 µg/mL (≈ 70.9 µM); against Escherichia coli [3], 32 µg/mL (≈ 70.9 µM); against Aspergillus flavus [5] (ATCC 11495, 24 h) it was 32 µg/mL (≈ 70.9 µM); in the test on Candida albicans [7] (ATCC 26555, 24 h), 32 µg/mL (≈ 70.9 µM); in the test on Staphylococcus aureus [10], 32 µg/mL (≈ 70.9 µM).
As for `N#Cc1c(N/N=C/c2ccc(F)cc2)nc(=S)[nH]c1-c1ccc(F)cc1`, the “diameter of the inhibition zone (DIZ)” value in the test on Staphylococcus aureus [1] came out at 19 mm; with Candida albicans [4], 15 mm; in the test with Aspergillus flavus [6], 14 mm; with Escherichia coli [8] it was 12 mm; in the test with Bacillus cereus [9] it was 16 mm. Further, the MIC against Bacillus cereus [2] is 32 µg/mL (≈ 87.1 µM); against Escherichia coli [3] it was 32 µg/mL (≈ 87.1 µM); against Aspergillus flavus [5] (ATCC 11495, 24 h), 32 µg/mL (≈ 87.1 µM); against Candida albicans [7] (ATCC 26555, 24 h), 32 µg/mL (≈ 87.1 µM); in the test with Staphylococcus aureus [10] it was 32 µg/mL (≈ 87.1 µM).
For the compound `Cc1nc2c(C#N)c(-c3ccc(F)cc3)[nH]c(=S)n2n1`, the “diameter of the inhibition zone (DIZ)” value in the test on Staphylococcus aureus [1] is recorded as 7 mm; with Candida albicans [4], 8 mm; in the test on Aspergillus flavus [6], 7 mm; in the test on Escherichia coli [8] it was 7 mm; in the test with Bacillus cereus [9], 5 mm. In addition, the MIC worked out at 128 µg/mL (≈ 449 µM) with Bacillus cereus [2]; 128 µg/mL (≈ 449 µM) in the test with Escherichia coli [3]; 256 µg/mL (≈ 897 µM) with Aspergillus flavus [5] (ATCC 11495, 24 h); 128 µg/mL (≈ 449 µM) with Candida albicans [7] (ATCC 26555, 24 h); 128 µg/mL (≈ 449 µM) against Staphylococcus aureus [10].
With `COc1cc(-c2[nH]c(=S)n3nc(C)nc3c2C#N)cc(OC)c1OC`, the “diameter of the inhibition zone (DIZ)” value in the test on Staphylococcus aureus [1] stood at 6 mm; in the test on Candida albicans [4], 8 mm; in the test on Aspergillus flavus [6], 7 mm; with Escherichia coli [8], 7 mm; in the test with Bacillus cereus [9] it was 6 mm. Besides, the MIC against Bacillus cereus [2] came out at 128 µg/mL (≈ 358 µM); in the test on Escherichia coli [3], 128 µg/mL (≈ 358 µM); against Aspergillus flavus [5] (ATCC 11495, 24 h), 256 µg/mL (≈ 716 µM); with Candida albicans [7] (ATCC 26555, 24 h) it was 128 µg/mL (≈ 358 µM); with Staphylococcus aureus [10] it was 128 µg/mL (≈ 358 µM).
